Test results as given in ChEMBL document CHEMBL4196195, “( R)- N-(1-Methyl-2-hydroxyethyl)-13-( S)-methyl-arachidonamide (AMG315): A Novel Chiral Potent Endocannabinoid Ligand with Stability to Metabolizing Enzymes” (J Med Chem, 2018).
pEC50, pKi: −log10 of the molar value. Active and inactive are the calls of the source.

Tests used:
Cannabinoid receptor 1 [1] = biological target: T1, Cannabinoid receptor 1 (Rattus norvegicus, UniProt P20272); test: Agonist activity at rat CB1 receptor expressed in HEK293 cells assessed as inhibition of forskolin-induced cAMP accumulation incubated for 30 mins; type: functional, cell-based; conditions: for pEC50: read-out: EC50; for EC50: hek293
T1 sequence (P20272 whole entry): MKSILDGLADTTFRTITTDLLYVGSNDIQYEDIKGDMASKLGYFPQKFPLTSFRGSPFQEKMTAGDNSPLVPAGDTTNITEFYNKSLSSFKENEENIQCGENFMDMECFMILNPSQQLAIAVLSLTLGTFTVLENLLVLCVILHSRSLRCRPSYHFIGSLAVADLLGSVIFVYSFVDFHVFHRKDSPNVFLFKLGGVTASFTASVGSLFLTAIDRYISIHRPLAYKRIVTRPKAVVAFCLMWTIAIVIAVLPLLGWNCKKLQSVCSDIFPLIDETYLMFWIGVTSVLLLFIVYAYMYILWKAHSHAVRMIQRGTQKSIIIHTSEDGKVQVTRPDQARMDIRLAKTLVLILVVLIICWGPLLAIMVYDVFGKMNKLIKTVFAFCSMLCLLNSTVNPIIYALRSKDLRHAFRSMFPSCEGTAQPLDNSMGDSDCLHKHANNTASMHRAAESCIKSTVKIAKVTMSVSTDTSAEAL
Method in brief: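 HEK293 cells stably expressing rCB1, harvested with nonenzymatic dissociation reagent, washed in HBSS, 1000–1500 cells/well. Test compound at various concentrations with forskolin (2 μM final) in stimulation buffer, 30 min at room temperature. cAMP read by TR-FRET (Eu-cAMP tracer plus ULight anti-cAMP, 60 min room temperature). Forskolin-stimulated cAMP set to 100%. EC50 from nonlinear regression; two independent experiments in triplicate.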

Cannabinoid receptor 2 [2] = biological target: Cannabinoid receptor 2 (Homo sapiens, UniProt P34972); test: Displacement of [3H]CP-55,940 from human CB2 receptor expressed in HEK293 cell membranes in absence of FAAH inhibitor PMSF by radioligand binding assay
Chain of Cannabinoid receptor 2 (Homo sapiens, UniProt P34972) (P34972 whole entry): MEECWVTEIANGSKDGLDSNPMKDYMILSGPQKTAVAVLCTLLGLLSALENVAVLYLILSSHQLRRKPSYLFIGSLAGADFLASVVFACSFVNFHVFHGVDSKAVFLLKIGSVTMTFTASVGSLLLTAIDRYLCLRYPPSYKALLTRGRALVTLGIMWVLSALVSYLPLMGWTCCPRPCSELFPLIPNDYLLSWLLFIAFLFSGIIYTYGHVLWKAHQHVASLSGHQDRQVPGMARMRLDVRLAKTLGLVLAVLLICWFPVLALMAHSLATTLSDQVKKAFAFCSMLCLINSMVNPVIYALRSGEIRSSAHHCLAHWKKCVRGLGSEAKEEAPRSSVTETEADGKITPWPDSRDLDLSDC

Cannabinoid receptor 2 [3] = biological target: Cannabinoid receptor 2 (Mus musculus, UniProt P47936); test: Displacement of [3H]CP-55,940 from mouse CB2 receptor expressed in HEK293 cell membranes in absence of FAAH inhibitor PMSF by radioligand binding assay
Chain of Cannabinoid receptor 2 (Mus musculus, UniProt P47936) (P47936 whole entry): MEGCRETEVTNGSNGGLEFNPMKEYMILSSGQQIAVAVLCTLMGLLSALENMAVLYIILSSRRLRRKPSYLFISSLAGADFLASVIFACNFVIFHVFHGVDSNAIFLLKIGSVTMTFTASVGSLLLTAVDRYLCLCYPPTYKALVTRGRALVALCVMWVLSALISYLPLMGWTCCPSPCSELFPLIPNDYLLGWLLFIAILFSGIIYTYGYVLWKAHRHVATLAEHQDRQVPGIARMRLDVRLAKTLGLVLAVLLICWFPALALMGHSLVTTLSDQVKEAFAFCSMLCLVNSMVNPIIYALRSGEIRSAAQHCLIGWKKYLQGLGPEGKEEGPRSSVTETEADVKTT
Method in brief: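 Membranes from HEK293 cells expressing human or mouse CB2 (preparations lacking FAAH activity), competing against [3H]CP-55,940. IC50 by nonlinear regression, converted to Ki. Three independent experiments run in triplicate; Ki is the mean of the three.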

[4] = biological target: Cannabinoid receptor 1 (Rattus norvegicus) (UniProt P20272); test: Agonist activity at rat CB1 receptor expressed in HEK293 cells assessed as inhibition of forskolin-induced cAMP accumulation incubated for 30 mins relative to 500 nM CP-55,940; type: functional, cell-based
Chain of Cannabinoid receptor 1 (Rattus norvegicus) (P20272 whole entry): as the sequence (P20272 whole entry) above

Cannabinoid receptor 1 [5] = biological target: T1, Cannabinoid receptor 1; test: Displacement of [3H]CP-55,940 from CB1 receptor in rat brain membranes in presence of FAAH inhibitor PMSF by radioligand binding assay; type: cell membranes, Membrane
Cannabinoid receptor 1 [6] = biological target: T1, Cannabinoid receptor 1; test: Displacement of [3H]CP-55,940 from CB1 receptor in rat brain membranes in absence of FAAH inhibitor PMSF by radioligand binding assay; type: cell membranes, Membrane
[7] = biological target: T2, Prostaglandin G/H synthase 2 (Mus musculus, UniProt Q05769); test: Stability assessed as mouse COX2-mediated compound oxidation by measuring oxygen consumption by polarographic assay; type: ADME
T2 sequence (Q05769 whole entry): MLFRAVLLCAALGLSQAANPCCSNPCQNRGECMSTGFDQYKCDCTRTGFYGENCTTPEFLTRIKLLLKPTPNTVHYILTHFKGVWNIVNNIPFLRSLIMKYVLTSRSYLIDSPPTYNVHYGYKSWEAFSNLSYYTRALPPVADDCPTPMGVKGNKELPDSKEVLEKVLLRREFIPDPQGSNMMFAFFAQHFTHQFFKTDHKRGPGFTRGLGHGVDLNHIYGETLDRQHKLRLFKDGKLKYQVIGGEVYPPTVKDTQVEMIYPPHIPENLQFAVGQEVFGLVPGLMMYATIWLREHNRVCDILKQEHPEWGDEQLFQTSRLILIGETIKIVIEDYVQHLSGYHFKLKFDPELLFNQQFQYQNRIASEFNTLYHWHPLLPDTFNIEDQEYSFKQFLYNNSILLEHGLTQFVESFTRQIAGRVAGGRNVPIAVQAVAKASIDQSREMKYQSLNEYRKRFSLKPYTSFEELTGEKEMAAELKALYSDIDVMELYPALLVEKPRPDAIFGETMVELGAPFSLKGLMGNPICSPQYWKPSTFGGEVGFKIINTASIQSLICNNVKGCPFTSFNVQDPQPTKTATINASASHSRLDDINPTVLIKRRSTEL

[8] = biological target: T3, FAAH (fatty-acid amide hydrolase 1) (Homo sapiens, UniProt O00519); test: Stability assessed as human FAAH-mediated compound hydrolysis by LC-MS/MS analysis; type: ADME; conditions: human FAAH (fatty-acid amide hydrolase 1), read-out: Stability
T3 sequence (O00519 whole entry): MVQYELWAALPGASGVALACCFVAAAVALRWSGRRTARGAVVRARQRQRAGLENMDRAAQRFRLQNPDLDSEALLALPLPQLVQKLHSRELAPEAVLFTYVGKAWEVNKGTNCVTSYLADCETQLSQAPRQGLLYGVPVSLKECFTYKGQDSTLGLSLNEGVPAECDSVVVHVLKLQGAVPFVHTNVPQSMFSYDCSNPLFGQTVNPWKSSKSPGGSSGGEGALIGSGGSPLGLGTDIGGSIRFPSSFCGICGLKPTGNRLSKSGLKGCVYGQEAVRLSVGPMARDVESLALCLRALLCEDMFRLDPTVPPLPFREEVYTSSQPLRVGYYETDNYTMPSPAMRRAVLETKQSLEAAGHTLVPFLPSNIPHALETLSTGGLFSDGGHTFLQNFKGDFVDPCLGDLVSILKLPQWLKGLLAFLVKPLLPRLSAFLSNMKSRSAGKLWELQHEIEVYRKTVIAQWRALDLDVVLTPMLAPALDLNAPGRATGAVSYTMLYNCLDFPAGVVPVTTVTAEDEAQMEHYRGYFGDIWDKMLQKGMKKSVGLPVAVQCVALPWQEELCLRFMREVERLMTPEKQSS
Method in brief: (§1)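 Expressed, partially purified rat or human FAAH incubated with compound, or AEA as reference substrate, for 30 min. Aliquots at time points quenched in acetonitrile to precipitate protein. Remaining compound measured by LC-MS/MS on a cyano column with 10 mM ammonium acetate pH 7.3/methanol at 0.5 mL/min.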

[9] = biological target: T3, FAAH (fatty-acid amide hydrolase 1); test: Stability assessed as half life for human FAAH-mediated compound hydrolysis by LC-MS/MS analysis; type: ADME; conditions: human FAAH (fatty-acid amide hydrolase 1); method in brief: as §1
[10] = biological target: T4, FAAH (fatty-acid amide hydrolase 1) (Rattus norvegicus, UniProt P97612); test: Stability assessed as half life for rat FAAH-mediated compound hydrolysis by LC-MS/MS analysis; type: ADME; conditions: rat FAAH (fatty-acid amide hydrolase 1); method in brief: as §1
T4 sequence (P97612 whole entry): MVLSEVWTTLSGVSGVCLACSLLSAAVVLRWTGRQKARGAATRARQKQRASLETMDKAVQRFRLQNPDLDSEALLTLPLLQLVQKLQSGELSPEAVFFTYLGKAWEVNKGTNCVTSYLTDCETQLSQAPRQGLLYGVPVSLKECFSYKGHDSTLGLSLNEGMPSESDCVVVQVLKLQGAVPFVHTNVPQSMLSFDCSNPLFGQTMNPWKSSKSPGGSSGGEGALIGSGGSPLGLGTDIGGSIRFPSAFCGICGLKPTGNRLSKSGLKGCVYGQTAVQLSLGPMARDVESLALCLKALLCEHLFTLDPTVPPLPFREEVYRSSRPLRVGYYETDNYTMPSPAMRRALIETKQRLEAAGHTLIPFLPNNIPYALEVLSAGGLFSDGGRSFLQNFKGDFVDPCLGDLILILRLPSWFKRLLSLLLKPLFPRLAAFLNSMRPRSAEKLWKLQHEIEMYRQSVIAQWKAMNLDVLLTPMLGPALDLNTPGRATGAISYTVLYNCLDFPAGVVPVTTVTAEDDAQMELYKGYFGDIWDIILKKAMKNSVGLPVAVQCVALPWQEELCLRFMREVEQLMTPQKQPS

Mus musculus [11] = test: Antiallodynic activity in CD1 mouse model of CFA-induced inflammatory pain assessed as increase in CFA-reduced mechanical paw withdrawal threshold at 20 mg/kg, ip measured at 10 mins post injection; type: functional, organism-based
Method in brief: (§2)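 Adult male mice (39 ± 10 g), wild-type CD1 or CB1 KO on CD1 background, single housed. CFA:saline 1:1 (20 μL) injected intraplantar into right hind paw; 48 h allowed before dosing. Drug given ip in 5 mL/kg, vehicle group included. Electronic von Frey (90 g probe) after ≥30 min habituation, read in duplicate per paw, at baseline, 48 h post-CFA and 10, 30, 60, 120 min post-dose. Two-way mixed ANOVA with Bonferroni post hoc tests.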

Mus musculus [12] = test: Antiallodynic activity in CD1 mouse model of CFA-induced inflammatory pain assessed as increase in CFA-reduced mechanical paw withdrawal threshold at 20 mg/kg, ip measured at 30 mins post injection; type: functional, organism-based; method in brief: as §2
Mus musculus [13] = test: Antiallodynic activity in CD1 mouse model of CFA-induced inflammatory pain assessed as increase in CFA-reduced mechanical paw withdrawal threshold at 20 mg/kg, ip measured up to 30 mins post injection; type: functional, organism-based; method in brief: as §2
Mus musculus [14] = test: Antiallodynic activity in CD1 mouse model of CFA-induced inflammatory pain assessed as increase in CFA-reduced mechanical paw withdrawal threshold at 20 mg/kg, ip measured at 60 mins post injection; type: functional, organism-based; method in brief: as §2
Mus musculus [15] = test: Antiallodynic activity in CD1 mouse model of CFA-induced inflammatory pain assessed as increase in CFA-reduced mechanical paw withdrawal threshold at 20 mg/kg, ip measured at 120 mins post injection; type: functional, organism-based; method in brief: as §2
[16] = biological target: T4, FAAH (fatty-acid amide hydrolase 1); test: Stability assessed as rat FAAH-mediated compound hydrolysis by LC-MS/MS analysis; type: ADME; conditions: rat FAAH (fatty-acid amide hydrolase 1), read-out: Stability; method in brief: as §1

| Compound | pEC50 (Cannabinoid receptor 1 [1]) | pKi (Cannabinoid receptor 2 [2]) | pKi (Cannabinoid receptor 2 [3]) | Emax [4] | pKi (Cannabinoid receptor 1 [5]) | pKi (Cannabinoid receptor 1 [6]) | Stability [7] | also measured |
| --- | --- | --- | --- | --- | --- | --- | --- | --- |
| C[C@H](/C=C\C/C=C\C/C=C\CCCC(=O)NC1CC1)/C=C\CCCCCN=[N+]=[N-] | 8.72 | 8.07 | 7.88 | 85% | 8.20 | 7.98 | – | – |
| CCCCC/C=C\[C@H](C)/C=C\C/C=C\C/C=C\CCCC(=O)NCCCl | – | 7.98 | 6.40 | – | 8.41 | 7.34 | – | – |
| CCCCC/C=C\C/C=C\C/C=C\[C@@H](C)/C=C\CCCC(=O)NCCO | – | 6.73 | < 6.00 | inactive | 6.28 | < 6.00 | Stable | EC50 (Cannabinoid receptor 1 [1]): Not Active |
| CCCCC/C=C\[C@H](C)/C=C\C/C=C\C/C=C\CCCC(=O)NC1CCC1 | 7.44 | 8.17 | 7.05 | 92% | 7.64 | 7.75 | Stable | half-life [8]: 30 min |
| C#CCNC(=O)CCC/C=C\C/C=C\C/C=C\[C@@H](C)/C=C\CCCCC | 7.98 | 7.95 | 7.13 | 89% | 8.37 | 8.07 | – | half-life [8]: 30 min |
| CCCCC/C=C\C/C=C\[C@@H](C)/C=C\C/C=C\CCCC(=O)NCCO | – | < 6.00 | < 6.00 | – | < 6.00 | < 6.00 | – | – |
| CCCCC/C=C\[C@H](C)/C=C\C/C=C\C/C=C\CCCC(=O)NCCO | 7.88 | 7.30 | 6.86 | 88% | 8.32 | < 6.00 | Stable | half-life [9]: 13.5 min |
| CCCCC/C=C\C/C=C\C/C=C\C/C=C\CCCC(=O)NCCO [ANANDAMIDE] | – | – | < 6.00 | 61% | – | – | – | half-life [10]: 12.1 min; half-life [9]: 13.2 min; Activity (Mus musculus [11]): Active; Activity (Mus musculus [12]): inactive |
| CCCCC/C=C\C/C=C\C/C=C\C/C=C\CCCC(=O)N[C@H](C)CO [METHANANDAMIDE] | – | – | < 6.00 | – | – | – | – | Activity (Mus musculus [13]): Active; Activity (Mus musculus [14]): Active; Activity (Mus musculus [11]): Active; Activity (Mus musculus [15]): inactive |
| CCCCC/C=C\C/C=C\[C@H](C)/C=C\C/C=C\CCCC(=O)NCCO | – | < 6.00 | < 6.00 | – | < 6.00 | < 6.00 | – | – |
| CCCCC/C=C\[C@@H](C)/C=C\C/C=C\C/C=C\CCCC(=O)NCCO | – | < 6.00 | < 6.00 | inactive | < 6.00 | < 6.00 | – | EC50 (Cannabinoid receptor 1 [1]): Not Active |
| C[C@H](/C=C\C/C=C\C/C=C\CCCC(=O)NC1CC1)/C=C\CCCCCN=C=S | – | 7.66 | 7.32 | – | 7.81 | 7.69 | – | – |
| CCCCC/C=C\[C@@H](C)/C=C\C/C=C\C/C=C\CCCC(=O)N[C@H](C)CO | – | – | < 6.00 | – | < 6.00 | < 6.00 | – | – |
| CCCCC/C=C\[C@H](C)/C=C\C/C=C\C/C=C\CCCC(=O)NC1CC1 | 9.52 | 8.37 | 7.24 | 88% | 8.82 | 7.83 | Stable | half-life [9]: 25.2 min |
| CCCCC/C=C\C/C=C\C/C=C\[C@H](C)/C=C\CCCC(=O)N[C@H](C)CO | 7.55 | 7.89 | 7.70 | 100% | 8.66 | 8.34 | Stable | half-life [8]: 30 min; half-life [16]: 30 min |
| CCCCC/C=C\[C@H](C)/C=C\C/C=C\C/C=C\CCCC(=O)NC1CCCC1 | – | 6.86 | 6.41 | – | 7.10 | 6.91 | – | half-life [8]: 30 min |
| CCCCC/C=C\C/C=C\C/C=C\[C@@H](C)/C=C\CCCC(=O)N[C@H](C)CO | 7.23 | 6.92 | < 6.00 | 98% | 7.67 | 7.53 | Stable | – |
| CCCCC/C=C\C/C=C\C/C=C\[C@H](C)/C=C\CCCC(=O)NCCO | 8.32 | 7.61 | 8.12 | 100% | 8.77 | 6.49 | Stable | – |
| C[C@H](/C=C\C/C=C\C/C=C\CCCC(=O)N[C@H](C)CO)/C=C\CCCOc1ccccc1 | – | 6.54 | < 6.00 | – | 7.08 | 7.19 | – | – |
